Measured values as given in ChEMBL document CHEMBL1141070, “Synthesis and biological activity of flurbiprofen analogues as selective inhibitors of beta-amyloid(1)(-)(42) secretion” (J Med Chem, 2005).

How the values were obtained:
[1] = biological target: T1, Prostaglandin G/H synthase 1 (Rattus norvegicus) (UniProt Q63921); assay: Percent inhibition against cyclooxygenase-1 at 100 uM in rat blood
T1 sequence (whole entry): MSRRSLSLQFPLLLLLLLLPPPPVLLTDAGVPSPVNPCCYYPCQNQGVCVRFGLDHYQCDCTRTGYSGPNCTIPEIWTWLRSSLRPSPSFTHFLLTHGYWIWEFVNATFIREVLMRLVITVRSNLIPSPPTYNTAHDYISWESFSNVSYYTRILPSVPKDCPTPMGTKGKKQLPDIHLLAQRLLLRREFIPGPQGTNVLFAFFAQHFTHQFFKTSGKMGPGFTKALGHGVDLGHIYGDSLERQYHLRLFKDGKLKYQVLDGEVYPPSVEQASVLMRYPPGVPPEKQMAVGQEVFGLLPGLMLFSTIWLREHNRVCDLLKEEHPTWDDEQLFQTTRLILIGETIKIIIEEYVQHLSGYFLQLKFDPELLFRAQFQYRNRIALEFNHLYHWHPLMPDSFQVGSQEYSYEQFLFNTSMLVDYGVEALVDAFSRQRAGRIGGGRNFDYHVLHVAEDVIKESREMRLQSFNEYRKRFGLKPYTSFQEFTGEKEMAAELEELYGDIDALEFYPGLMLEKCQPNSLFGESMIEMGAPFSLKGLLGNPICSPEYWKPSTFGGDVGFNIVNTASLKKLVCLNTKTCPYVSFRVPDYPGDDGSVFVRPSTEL
In short: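 Fresh rat whole blood preincubated 1 h at 37 °C with compound (100 μM) or DMSO (0.3% final). Stimulated 30 min with A23187 calcium ionophore; plasma thromboxane B2 measured by radioimmunoassay.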

Cytochrome P450 3A4 [2] = biological target: T2, Cytochrome P450 3A4 (Homo sapiens, UniProt P08684); assay: Inhibition of cytochrome P450 3A4 at 100 uM; activation observed; assay type: ADME
T2 sequence (P08684 whole entry, canonical isoform): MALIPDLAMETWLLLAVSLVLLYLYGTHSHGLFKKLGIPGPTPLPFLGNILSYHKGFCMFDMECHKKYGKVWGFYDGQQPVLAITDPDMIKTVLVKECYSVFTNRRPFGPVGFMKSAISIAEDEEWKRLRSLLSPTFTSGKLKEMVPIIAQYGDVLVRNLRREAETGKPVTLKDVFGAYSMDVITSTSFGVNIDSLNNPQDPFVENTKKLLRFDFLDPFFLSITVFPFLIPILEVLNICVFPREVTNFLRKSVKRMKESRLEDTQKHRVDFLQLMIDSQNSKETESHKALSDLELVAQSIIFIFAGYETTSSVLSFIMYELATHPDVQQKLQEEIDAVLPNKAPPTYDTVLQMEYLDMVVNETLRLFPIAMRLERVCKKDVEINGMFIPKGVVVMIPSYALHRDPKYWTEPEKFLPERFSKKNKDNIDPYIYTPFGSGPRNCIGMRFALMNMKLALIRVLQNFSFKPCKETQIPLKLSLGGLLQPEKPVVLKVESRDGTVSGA
In short: (§1)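 Supersome microsomes from baculovirus-insect cells expressing human CYP1A2, 2C9, 2C19, 2D6 or 3A4 were used with isoform-specific fluorogenic substrates. Compounds were serially diluted with an NADP⁺/glucose-6-phosphate regenerating system in 0.35 M potassium phosphate, pH 7.4. Plates were prewarmed 10 min at 37 °C, reactions stopped with acetonitrile/Tris, and fluorescence read. IC50 was obtained by nonlinear regression.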

[3] = biological target: T3, Amyloid-beta precursor protein (Homo sapiens, UniProt P05067); settings: at 100 µM
Target sequence in this assay (P05067 whole entry, canonical isoform): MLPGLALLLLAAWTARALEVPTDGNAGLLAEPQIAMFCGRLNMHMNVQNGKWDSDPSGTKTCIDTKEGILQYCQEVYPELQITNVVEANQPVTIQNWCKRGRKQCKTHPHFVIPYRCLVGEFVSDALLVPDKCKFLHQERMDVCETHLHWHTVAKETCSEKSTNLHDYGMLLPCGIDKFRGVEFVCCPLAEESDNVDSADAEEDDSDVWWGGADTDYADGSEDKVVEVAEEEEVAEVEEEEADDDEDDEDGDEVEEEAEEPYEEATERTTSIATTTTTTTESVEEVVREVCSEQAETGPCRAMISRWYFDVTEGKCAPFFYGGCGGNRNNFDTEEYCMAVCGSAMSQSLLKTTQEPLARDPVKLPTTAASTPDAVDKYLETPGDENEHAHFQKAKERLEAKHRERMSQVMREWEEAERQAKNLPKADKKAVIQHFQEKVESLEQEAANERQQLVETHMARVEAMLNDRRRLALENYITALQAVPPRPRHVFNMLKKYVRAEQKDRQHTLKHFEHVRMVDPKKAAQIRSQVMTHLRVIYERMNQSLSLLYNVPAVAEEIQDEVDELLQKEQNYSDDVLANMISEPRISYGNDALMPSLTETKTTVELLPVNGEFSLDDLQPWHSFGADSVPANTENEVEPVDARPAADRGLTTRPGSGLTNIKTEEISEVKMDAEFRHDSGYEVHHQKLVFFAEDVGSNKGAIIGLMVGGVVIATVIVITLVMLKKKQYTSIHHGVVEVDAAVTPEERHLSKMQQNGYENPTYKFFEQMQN

Cytochrome P450 3A4 [4] = biological target: T2, Cytochrome P450 3A4; assay: (§2) Interaction with human cytochrome P450 isoform 3A4 expressed in baculovirus-insect cells; assay type: ADME
In short: (§3)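 Microsomes from baculovirus-insect cells expressing human CYP1A2, 2C9, 2C19, 2D6 or 3A4. Compound serially diluted with an NADPH-regenerating mix (16.3 μM NADP+, 0.83 mM glucose-6-phosphate, 0.83 mM MgCl2, 0.4 U/mL G6PDH). Pre-warmed 10 min at 37 °C, then isoform-specific substrate added in 0.35 M potassium phosphate pH 7.4. Fluorometric read-out; IC50 by nonlinear regression.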

[5] = biological target: T3, Amyloid-beta precursor protein; assay: Inhibitory concentration against beta-amyloid-42 (Abeta42) secretion was evaluated in human neuroglioma cells (H4-APP695NL); assay type: functional, cell-based
In short: (§4)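 H4-APP695NL human neuroglioma cells (APP695 Swedish K595N/M596L) seeded at 2 × 10^5/well and grown 24 h to confluence. Increasing compound concentrations added overnight; DMSO 1% as vehicle. Supernatant Aβ42 or Aβ40 measured by electrochemiluminescence immunoassay: biotinylated 4G8 plus C-terminus-specific rabbit antibodies, captured on streptavidin beads.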
Target sequence in this assay (P05067 18-770 limits assumed): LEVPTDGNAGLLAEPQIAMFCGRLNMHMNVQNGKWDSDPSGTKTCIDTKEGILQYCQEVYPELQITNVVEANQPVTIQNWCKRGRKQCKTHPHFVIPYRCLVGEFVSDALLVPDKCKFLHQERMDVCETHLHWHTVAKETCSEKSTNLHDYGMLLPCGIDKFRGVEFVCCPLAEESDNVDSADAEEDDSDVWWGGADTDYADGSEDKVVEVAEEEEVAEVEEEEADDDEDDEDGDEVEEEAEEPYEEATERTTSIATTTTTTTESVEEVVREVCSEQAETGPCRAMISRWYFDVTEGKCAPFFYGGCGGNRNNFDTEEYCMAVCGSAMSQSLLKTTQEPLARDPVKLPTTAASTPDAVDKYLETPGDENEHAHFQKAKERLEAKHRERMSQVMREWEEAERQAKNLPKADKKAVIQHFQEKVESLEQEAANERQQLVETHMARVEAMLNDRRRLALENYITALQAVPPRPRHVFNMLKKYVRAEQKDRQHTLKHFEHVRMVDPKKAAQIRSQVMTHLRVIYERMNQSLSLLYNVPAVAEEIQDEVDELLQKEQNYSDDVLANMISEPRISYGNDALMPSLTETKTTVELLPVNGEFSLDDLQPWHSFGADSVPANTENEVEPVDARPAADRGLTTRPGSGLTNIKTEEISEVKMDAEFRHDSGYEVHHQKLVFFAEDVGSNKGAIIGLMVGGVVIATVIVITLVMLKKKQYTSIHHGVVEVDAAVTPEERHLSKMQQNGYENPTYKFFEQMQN

[6] = Intestinal drug absorption was estimated in vitro using human colon adenocarcinoma (Caco-2) cell monolayers; assay type: ADME
In short: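 Caco-2 monolayers on polycarbonate Transwell inserts, 2 h at 37 °C. Apical and basolateral solutions analysed by LC-MS/MS (SRM). Papp = Cb·Vb/(C0·A·t).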

Cytochrome P450 1A2 [7] = biological target: T4, Cytochrome P450 1A2 (Homo sapiens, UniProt P05177); assay: (§5) Interaction with human cytochrome P450 isoform 1A2 expressed in baculovirus-insect cells; assay type: ADME; in short: as §3
T4 sequence (P05177 whole entry): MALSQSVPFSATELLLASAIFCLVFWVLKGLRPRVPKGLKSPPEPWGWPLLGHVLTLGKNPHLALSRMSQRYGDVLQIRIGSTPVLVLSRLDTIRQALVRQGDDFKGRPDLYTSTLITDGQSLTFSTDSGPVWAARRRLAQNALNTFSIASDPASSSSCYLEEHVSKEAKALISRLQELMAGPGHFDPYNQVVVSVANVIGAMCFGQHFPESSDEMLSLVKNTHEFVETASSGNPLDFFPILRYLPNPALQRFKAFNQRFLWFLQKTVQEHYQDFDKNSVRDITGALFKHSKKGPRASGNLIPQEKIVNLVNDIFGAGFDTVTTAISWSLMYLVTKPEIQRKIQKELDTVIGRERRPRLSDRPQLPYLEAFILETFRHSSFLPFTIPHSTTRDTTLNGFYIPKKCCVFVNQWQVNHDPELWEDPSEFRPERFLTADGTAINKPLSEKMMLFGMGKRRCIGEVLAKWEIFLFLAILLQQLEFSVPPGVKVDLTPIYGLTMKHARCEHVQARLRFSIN

[8] = Concentration ratio in cerebrospinal fluid and plasma; LLOQ = lower limit of quantitation; settings: rat
[9] = biological target: T3, Amyloid-beta precursor protein; assay: Concentration required to inhibit A beta 40 peptide 100 uM
Target sequence in this assay (P05067 whole entry, canonical isoform): as the sequence (P05067 whole entry, canonical isoform) above

[10] = In vivo steady state metabolic clearance of the compound; settings: rat
[11] = biological target: T3, Amyloid-beta precursor protein; assay: Concentration required to inhibit A beta 40 peptide; in short: as §4
Target sequence in this assay (P05067 whole entry, canonical isoform): as above

Cytochrome P450 2C9 [12] = biological target: T5, Cytochrome P450 2C9 (Homo sapiens, UniProt P11712); assay: Interaction with human cytochrome P450 isoform 2C9 expressed in baculovirus-insect cells; Activation was observed due to interference in assay; assay type: ADME; in short: as §3
T5 sequence (P11712 whole entry, canonical isoform): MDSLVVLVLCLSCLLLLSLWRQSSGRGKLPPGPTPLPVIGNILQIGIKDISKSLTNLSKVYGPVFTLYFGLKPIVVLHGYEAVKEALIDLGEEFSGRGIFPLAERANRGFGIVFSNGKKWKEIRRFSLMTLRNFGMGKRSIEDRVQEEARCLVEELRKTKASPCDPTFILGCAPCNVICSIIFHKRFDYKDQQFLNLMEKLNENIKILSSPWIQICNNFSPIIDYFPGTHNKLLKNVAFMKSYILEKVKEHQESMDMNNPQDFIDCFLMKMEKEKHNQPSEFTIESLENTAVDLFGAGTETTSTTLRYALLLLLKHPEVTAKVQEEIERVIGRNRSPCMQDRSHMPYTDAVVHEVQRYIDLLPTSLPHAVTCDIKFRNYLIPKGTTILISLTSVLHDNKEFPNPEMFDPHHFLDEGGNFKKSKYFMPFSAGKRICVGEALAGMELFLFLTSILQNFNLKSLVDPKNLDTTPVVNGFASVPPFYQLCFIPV

Cytochrome P450 2C9 [13] = biological target: T5, Cytochrome P450 2C9; assay: Interaction with human cytochrome P450 isoform 2C9 expressed in baculovirus-insect cells at 100 uM; assay type: ADME; in short: as §3
Cytochrome P450 3A4 [14] = biological target: T2, Cytochrome P450 3A4; assay: as §2; assay type: ADME; in short: as §1; remark: listed apart in the source
Cytochrome P450 2D6 = Cytochrome P450 2D6 (Homo sapiens, UniProt P10635); assay: Interaction with human cytochrome P450 isoform 2D6 expressed in baculovirus-insect cells; assay type: ADME; in short: as §1
Sequence of Cytochrome P450 2D6 (P10635 whole entry, canonical isoform): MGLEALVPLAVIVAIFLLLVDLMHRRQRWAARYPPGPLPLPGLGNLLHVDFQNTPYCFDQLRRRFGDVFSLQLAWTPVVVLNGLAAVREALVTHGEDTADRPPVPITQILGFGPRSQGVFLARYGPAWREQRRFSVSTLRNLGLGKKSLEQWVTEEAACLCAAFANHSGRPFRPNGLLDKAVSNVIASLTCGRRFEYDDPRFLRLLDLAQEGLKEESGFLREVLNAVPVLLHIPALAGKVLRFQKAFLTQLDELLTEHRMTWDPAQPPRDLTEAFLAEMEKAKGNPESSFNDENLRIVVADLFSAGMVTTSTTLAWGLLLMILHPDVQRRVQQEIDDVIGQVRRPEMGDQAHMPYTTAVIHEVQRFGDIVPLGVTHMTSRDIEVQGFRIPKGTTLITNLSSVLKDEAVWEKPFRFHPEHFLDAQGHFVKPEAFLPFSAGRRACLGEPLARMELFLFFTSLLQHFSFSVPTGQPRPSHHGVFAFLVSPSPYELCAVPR

Cytochrome P450 2C19 = Cytochrome P450 2C19 (Homo sapiens, UniProt P33261); assay: Interaction with human cytochrome P450 isoform 2C19 expressed in baculovirus-insect cells; assay type: ADME; in short: as §3
Sequence of Cytochrome P450 2C19 (P33261 whole entry, canonical isoform): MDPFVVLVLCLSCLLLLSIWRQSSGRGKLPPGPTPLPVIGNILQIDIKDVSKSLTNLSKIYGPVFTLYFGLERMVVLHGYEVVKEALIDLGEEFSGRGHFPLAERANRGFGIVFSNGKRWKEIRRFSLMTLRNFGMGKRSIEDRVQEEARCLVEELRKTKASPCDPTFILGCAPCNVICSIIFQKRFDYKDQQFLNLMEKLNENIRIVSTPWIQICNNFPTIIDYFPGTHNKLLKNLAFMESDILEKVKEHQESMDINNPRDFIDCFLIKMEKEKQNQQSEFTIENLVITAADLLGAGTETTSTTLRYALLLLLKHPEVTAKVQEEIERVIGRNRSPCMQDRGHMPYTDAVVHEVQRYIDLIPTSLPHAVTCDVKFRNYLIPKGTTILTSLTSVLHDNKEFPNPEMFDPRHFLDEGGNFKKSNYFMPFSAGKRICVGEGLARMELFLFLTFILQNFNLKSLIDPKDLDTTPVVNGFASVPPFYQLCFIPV

Cytochrome P450 1A2 [15] = biological target: T4, Cytochrome P450 1A2; assay: as §5; assay type: ADME; in short: as §1; remark: listed apart in the source
Cytochrome P450 2C9 [16] = biological target: T5, Cytochrome P450 2C9; assay: Interaction with human cytochrome P450 isoform 2C9 expressed in baculovirus-insect cells; assay type: ADME; in short: as §3

Row | SMILES | inhibition [1] | inhibition [3] | IC50 [5] | Papp [6] | Clearance [10] | further results
1 | O=C(O)C1(c2ccc(-c3ccc(C4CCCCC4)cc3)c(F)c2)CC1 | 12% | 60% | – | – | – | IC50 (Cytochrome P450 3A4 [2]): 59 µM
2 | CC(C(=O)O)c1ccc(-c2ccc(OC3CCCCC3)cc2)c(F)c1 (stereo unspecified) | 20% | 76% | 41 µM | > 5 ×10⁻⁶ cm/s | 148 mL/h | Inhibition (Cytochrome P450 3A4 [4]): > 50%; Inhibition (Cytochrome P450 1A2 [7]): > 50%; Ratio [8]: Below LLOQ; inhibition [9]: 25%
3 | CC(C(=O)O)c1ccc(-c2cc(Cl)cc(Cl)c2)c(F)c1 (stereo unspecified) | 65% | 75% | 77 µM | > 5 ×10⁻⁶ cm/s | – | IC50 [11]: 94 µM; Activation (Cytochrome P450 2C9 [12]): > 50%
4 | CC(C(=O)O)c1ccc(-c2csc3ccccc23)c(F)c1 (stereo unspecified) | 68% | 96% | 83 µM | > 5 ×10⁻⁶ cm/s | – | Activation (Cytochrome P450 2C9 [13]): > 50%
5 | CC1(C)CC(Oc2ccc(-c3ccc(C4(C(=O)O)CC4)cc3F)cc2)CC(C)(C)C1 | – | 97% | 11 µM | – | 134 mL/h | IC50 (Cytochrome P450 3A4 [14]): 27 µM; IC50 (Cytochrome P450 2D6): 30 µM; IC50 (Cytochrome P450 2C19): 33 µM; IC50 (Cytochrome P450 1A2 [15]): 26 µM; IC50 (Cytochrome P450 2C9 [16]): 15 µM
